Data: ChEMBL document CHEMBL1130286, “Nicotinamide derivatives as a new class of gastric H+/K(+)-ATPase inhibitors. 1. Synthesis and structure-activity relationships of N-substituted 2-(benzhydryl- and benzylsulfinyl)nicotinamides” (J Med Chem, 1997)
The source made the active and inactive calls. The rule behind the calls is not given here.

What was measured:
[1] = species: Oryctolagus cuniculus; assay: Percent inhibition of [14C]aminopyrine (AP) accumulation stimulated by dibutyryl uM; Not effective; type: functional
How it was run: (§1)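 Parietal cells were isolated from rabbit gastric tissue, and the cell-rich fraction (1-2 × 10⁷ cells/300 µL) was put in Earle's balanced salt solution. The medium held 5.6 kBq [¹⁴C]aminopyrine, 25 mM HEPES-NaOH pH 7.4, 0.2% BSA and test compound. Cells were stimulated with 1 mM dbcAMP at 37 °C for 30 min under 95% O₂/5% CO₂, then centrifuged, solubilized and scintillation-counted. Counts with 0.1 mM dinitrophenol were subtracted, and IC50 came from regression lines.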

[2] = test system: Rattus norvegicus; assay: Percent inhibition of histamine induced gastric acid secretion in pylorus-ligated rats at 100 mg/Kg intraduodenal dose; settings: Stomach
[3] = test system: Potassium-transporting ATPase (Oryctolagus cuniculus); assay: Percent inhibition of [14C]aminopyrine (AP) accumulation in dibutyryl cAMP stimulated rbbit parietal cells at 10 uM
[4] = test system: Rattus norvegicus; assay: Percent inhibition of histamine induced gastric acid secretion in pylorus-ligated rats at 100 mg/Kg […] dose; Not effective; type: functional, organism-based; settings: Stomach
[5] = t1/2 is the time taken for the conversion of nicotinamides to isothiazolopyridine at pH=1.0; type: ADME
How it was run: (§2)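 Compound from a 10 µM DMSO solution was diluted into 100 mM HCl (pH 1) or pH-adjusted McIlvaine buffer (pH 3-7) containing Triton. Mixtures were incubated at 37 °C for various times. Remaining compound was measured by reversed-phase C18 HPLC (CH₃CN/10 mM phosphate pH 7.0) with UV detection at 254 nm, and half-lives were determined from these time points.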

[6] = biological target: Potassium-transporting ATPase (Sus scrofa, UniProt P19156); assay: Inhibition of porcine gastric H+/K+ ATPase; type: tissue-based, Stomach
Chain of Potassium-transporting ATPase (P18434 whole entry): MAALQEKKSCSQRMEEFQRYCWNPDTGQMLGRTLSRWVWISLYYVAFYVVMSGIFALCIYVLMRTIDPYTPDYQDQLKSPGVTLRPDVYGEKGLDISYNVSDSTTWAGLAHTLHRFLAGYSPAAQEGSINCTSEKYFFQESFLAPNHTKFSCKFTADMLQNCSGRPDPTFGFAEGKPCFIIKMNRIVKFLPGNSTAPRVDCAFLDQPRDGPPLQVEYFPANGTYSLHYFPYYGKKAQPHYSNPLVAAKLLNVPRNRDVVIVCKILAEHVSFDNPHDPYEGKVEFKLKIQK
Chain of Potassium-transporting ATPase (P19156 whole entry): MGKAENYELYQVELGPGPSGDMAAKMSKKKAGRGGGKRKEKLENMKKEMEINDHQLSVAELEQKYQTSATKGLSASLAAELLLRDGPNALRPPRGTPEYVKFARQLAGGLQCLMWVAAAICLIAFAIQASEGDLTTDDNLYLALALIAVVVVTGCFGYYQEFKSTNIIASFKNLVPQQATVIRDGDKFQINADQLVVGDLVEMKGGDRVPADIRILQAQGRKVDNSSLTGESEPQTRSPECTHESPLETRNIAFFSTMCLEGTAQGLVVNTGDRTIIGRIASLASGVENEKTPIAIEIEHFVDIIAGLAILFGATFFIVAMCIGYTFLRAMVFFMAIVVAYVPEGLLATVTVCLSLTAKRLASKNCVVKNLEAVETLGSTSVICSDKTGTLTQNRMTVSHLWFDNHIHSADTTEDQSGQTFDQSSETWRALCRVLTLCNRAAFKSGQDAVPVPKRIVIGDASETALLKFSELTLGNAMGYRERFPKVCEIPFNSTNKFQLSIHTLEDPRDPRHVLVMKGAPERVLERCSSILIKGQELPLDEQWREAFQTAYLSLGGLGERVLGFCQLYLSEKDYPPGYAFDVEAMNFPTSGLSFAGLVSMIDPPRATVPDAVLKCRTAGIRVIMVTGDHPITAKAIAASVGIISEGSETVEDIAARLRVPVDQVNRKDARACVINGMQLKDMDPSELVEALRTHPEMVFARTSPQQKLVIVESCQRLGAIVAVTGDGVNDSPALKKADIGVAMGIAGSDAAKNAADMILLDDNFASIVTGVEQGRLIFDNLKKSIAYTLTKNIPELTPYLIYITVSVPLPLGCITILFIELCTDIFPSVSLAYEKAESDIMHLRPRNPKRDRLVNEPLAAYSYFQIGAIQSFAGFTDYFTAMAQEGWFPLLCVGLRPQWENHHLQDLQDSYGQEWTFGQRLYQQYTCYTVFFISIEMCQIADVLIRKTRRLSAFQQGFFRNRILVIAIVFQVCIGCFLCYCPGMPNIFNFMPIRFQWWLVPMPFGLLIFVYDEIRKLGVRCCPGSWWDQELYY
How it was run: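 Porcine gastric microsomes (15 µg protein) were preincubated 30 min at 37 °C with compound in 50 mM Tris-HCl pH 7.4, 4 mM MgCl₂ and 5 µg/mL gramicidin, with or without 20 mM KCl. Reaction was started with 2 mM ATP (final) and run 20 min at 37 °C, then stopped with trichloroacetic acid. Released phosphate was measured by the Sanui method. Activity was the K⁺-dependent rate, with the K⁺-free rate subtracted.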

[7] = t1/2 is the time taken for the conversion of nicotinamides to isothiazolopyridine at pH=3.0; type: ADME; how it was run: as §2
[8] = biological target: Potassium-transporting ATPase (Oryctolagus cuniculus); assay: Inhibition of [14C]aminopyrine (AP) accumulation stimulated by dibutyryl cyclic AMP in isolated rabbit parietal cells
[9] = species: Rattus norvegicus; assay: Inhibition of histamine induced gastric acid secretion in pylorus-ligated rats; type: functional; settings: Stomach
How it was run: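 Male Wistar rats (~200 g) were fasted 24 h with water allowed, 4-7 per group. Under urethane (1 g/kg) the pylorus was ligated, and drug or vehicle was given intraduodenally right after ligation. Histamine (30 mg/kg) was given sc 30 min later. After 3 h, gastric juice volume was measured and acid titrated to pH 7 with 0.01 N NaOH. Total acid output versus controls gave percent inhibition.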

[10] = species: Oryctolagus cuniculus; assay: Percent inhibition of [14C]aminopyrine (AP) accumulation stimulated by dibutyryl uM; type: functional; how it was run: as §1
[11] = t1/2 is the time taken for the conversion of nicotinamides to isothiazolopyridine at pH=5.0; type: ADME; how it was run: as §2
[12] = species: Oryctolagus cuniculus; assay: Percent inhibition of [14C]aminopyrine (AP) accumulation stimulated by dibutyryl cyclic AMP in isolated rabbit parietal cells; type: functional; how it was run: as §1
[13] = t1/2 is the time taken for the conversion of nicotinamides to isothiazolopyridine at pH=7.0; type: ADME; how it was run: as §2
[14] = test system: Rattus norvegicus; assay: Percent inhibition of histamine induced gastric acid secretion in pylorus-ligated rats at 10 mg/Kg intraduodenal dose; settings: Stomach
[15] = test system: Rattus norvegicus; assay: Percent inhibition of histamine induced gastric acid secretion in pylorus-ligated rats at 3 mg/Kg intraduodenal dose; settings: Stomach
[16] = test system: Rattus norvegicus; assay: Percent inhibition of histamine induced gastric acid secretion in pylorus-ligated rats at 100 mg/Kg intraduodenal dose; Not effective; settings: Stomach

Compound: COc1ncccc1NC(=O)c1cccnc1[S+]([O-])C(c1ccccc1)c1ccccc1 (stereo not given)
- inhibition [1]: inactive

Compound: O=C(Nc1ncccn1)c1cccnc1[S+]([O-])C(c1ccccc1)c1ccccc1 (stereo not given)
- inhibition [1]: inactive

Compound: O=C(Nc1ccncc1)c1cccnc1[S+]([O-])C(c1ccccc1)c1ccccc1 (stereo not given)
- inhibition in vivo at 100 mg/kg [2]: 30.2%
- inhibition [3]: 55%

Compound: O=C(Nc1cccc2ccccc12)c1cccnc1[S+]([O-])C(c1ccccc1)c1ccccc1 (stereo not given)
- inhibition [1]: inactive

Compound: O=C(NC1CCN(Cc2ccccc2)CC1)c1cccnc1[S+]([O-])C(c1ccccc1)c1ccccc1 (stereo not given)
- inhibition [4]: inactive

Compound: CN(C)c1ccc(NC(=O)c2cccnc2[S+]([O-])C(c2ccccc2)c2ccccc2)cc1 (stereo not given)
- inhibition [3]: 58.3%

Compound: COc1cc(C[S+]([O-])c2ncccc2C(=O)Nc2ccncc2)cc(OC)c1OC (stereo not given)
- half-life [5]: 462 min
- inhibition [3]: 11.3%

Compound: O=c1c2cccnc2sn1-c1ccncc1
- IC50 [6]: 0.22 µM

Compound: CCOc1cc(OC)ccc1C[S+]([O-])c1ncccc1C(=O)Nc1ccncc1 (stereo not given)
- half-life [5]: < 1.2 min
- half-life [7]: 0.71 h
- IC50 [6]: > 100 µM
- IC50 [8]: 0.45 µM
- ED50 [9]: 19 mg/kg

Compound: CN(C)CCc1ccc(NC(=O)c2cccnc2[S+]([O-])C(c2ccccc2)c2ccccc2)cc1 (stereo not given)
- Inhibition [10]: 7.4%
- inhibition [3]: 93.5%

Compound: COc1cc(OC)c(C[S+]([O-])c2ncccc2C(=O)Nc2ccncc2)c(OC)c1 (stereo not given)
- half-life [5]: < 1.2 min
- half-life [7]: < 0.03 h
- IC50 [6]: 7.3 µM
- IC50 [8]: 1.2 µM
- half-life [11]: 17.4 min
- ED50 [9]: 6.8 mg/kg

Compound: O=c1c2cccnc2sn1-c1ccccc1
- IC50 [6]: 0.19 µM

Compound: COc1ccc(C[S+]([O-])c2ncccc2C(=O)Nc2ccncc2)cc1 (stereo not given)
- half-life [5]: 128 min
- inhibition in vivo at 100 mg/kg [2]: 44.4%
- inhibition [3]: 33.1%

Compound: CC(C)Cn1sc2ncccc2c1=O
- IC50 [6]: 0.53 µM

Compound: COc1cc(OC)c(OC)cc1C[S+]([O-])c1ncccc1C(=O)Nc1ccncc1 (stereo not given)
- half-life [5]: < 1.2 min
- half-life [7]: 0.14 h
- IC50 [6]: > 100 µM
- inhibition in vivo at 100 mg/kg [2]: 21.7%
- inhibition [3]: 32.5%

Compound: O=C(Nc1c2ccccc2nc2ccccc12)c1cccnc1[S+]([O-])C(c1ccccc1)c1ccccc1 (stereo not given)
- inhibition [3]: 47.6%

Compound: COc1ccc(C[S+]([O-])c2ncccc2C(=O)Nc2ccncc2)c(OC)c1OC (stereo not given)
- half-life [5]: 27 min
- half-life [7]: 116 h
- inhibition [3]: 19.6%

Compound: COc1cc(OC)c(C[S+]([O-])c2ncccc2C(=O)Nc2ccncc2)cc1Br (stereo not given)
- half-life [5]: 4.2 min
- half-life [7]: 28.8 h
- inhibition in vivo at 100 mg/kg [2]: 34.8%
- IC50 [8]: 1.9 µM

Compound: Cc1ccc(C(c2ccc(C)cc2)[S+]([O-])c2ncccc2C(=O)Nc2ccncc2)cc1 (stereo not given)
- inhibition in vivo at 100 mg/kg [2]: 48.1%
- IC50 [8]: 1.5 µM

Compound: COCOc1cc(OC)ccc1C[S+]([O-])c1ncccc1C(=O)Nc1ccncc1 (stereo not given)
- half-life [5]: < 1.2 min
- IC50 [12]: 2.2 µM
- half-life [7]: 8.25 h
- inhibition in vivo at 100 mg/kg [2]: 37.7%

Compound: COc1ccc(C[S+]([O-])c2ncccc2C(=O)Nc2ccncc2)c(OCCO)c1 (stereo not given)
- half-life [5]: < 1.2 min
- half-life [7]: 1.78 h
- IC50 [8]: 59 µM

Compound: COc1ccnc(C[S+]([O-])c2nc3ccc(OC(F)F)cc3[nH]2)c1OC (stereo not given) [PANTOPRAZOLE]
- half-life [11]: 70.2 min
- half-life [13]: 23.1 h

Compound: O=C(Nc1nccs1)c1cccnc1[S+]([O-])C(c1ccccc1)c1ccccc1 (stereo not given)
- inhibition [3]: 14.7%

Compound: Cc1ccc(C(c2ccc(C)cc2)[S+]([O-])c2ncccc2C(=O)Nc2cccc3ncccc23)cc1 (stereo not given)
- inhibition in vivo at 100 mg/kg [2]: 30.4%
- inhibition [3]: 74.1%

Compound: CC(C)CNC(=O)c1cccnc1[S+]([O-])C(c1ccccc1)c1ccccc1 (stereo not given)
- inhibition [3]: 1.3%

Compound: COc1ccc(C[S+]([O-])c2ncccc2C(=O)Nc2ccncc2)c(OCCF)c1 (stereo not given)
- half-life [5]: < 1.2 min
- half-life [7]: 3.3 h
- IC50 [6]: > 100 µM
- IC50 [8]: 1.7 µM
- ED50 [9]: 8.1 mg/kg

Compound: COc1cc(C)c(C[S+]([O-])c2ncccc2C(=O)Nc2ccncc2)c(OC)c1 (stereo not given)
- half-life [5]: < 1.2 min
- half-life [7]: 0.09 h
- IC50 [6]: > 100 µM
- IC50 [8]: 0.46 µM
- half-life [11]: 257 min
- ED50 [9]: 5.7 mg/kg

Compound: COc1ccc(C[S+]([O-])c2ncccc2C(=O)Nc2ccncc2)c(OC)c1C (stereo not given)
- half-life [5]: 7.2 min
- half-life [7]: 11.6 h
- IC50 [6]: > 100 µM
- IC50 [8]: 16.6 µM

Compound: Cc1ccc2cccc(NC(=O)c3cccnc3[S+]([O-])C(c3ccccc3)c3ccccc3)c2n1 (stereo not given)
- inhibition [3]: 24.4%

Compound: CCOc1ccc(C[S+]([O-])c2ncccc2C(=O)Nc2ccncc2)c(OCC)c1 (stereo not given)
- half-life [5]: < 1.2 min
- half-life [7]: 0.49 h
- IC50 [6]: > 100 µM
- IC50 [8]: 0.4 µM
- ED50 [9]: 11.2 mg/kg

Compound: COCOCCOc1cc(OC)ccc1C[S+]([O-])c1ncccc1C(=O)Nc1ccncc1 (stereo not given)
- half-life [5]: < 1.2 min
- IC50 [12]: 2 µM
- half-life [7]: 2.75 h
- inhibition in vivo at 10 mg/kg [14]: 76.6%
- inhibition in vivo at 3 mg/kg [15]: 14.4%

Compound: COc1ccc2[nH]c([S+]([O-])Cc3ncc(C)c(OC)c3C)nc2c1 (stereo not given) [OMEPRAZOLE]
- half-life [11]: 19.2 min
- half-life [13]: 10.5 h
- ED50 [9]: 4.1 mg/kg

Compound: O=C(Nc1ccccc1)c1cccnc1[S+]([O-])C(c1ccccc1)c1ccccc1 (stereo not given)
- inhibition [3]: 5%

Compound: Cc1c(OCC(F)(F)F)ccnc1C[S+]([O-])c1nc2ccccc2[nH]1 (stereo not given) [LANSOPRAZOLE]
- half-life [11]: 16.8 min
- half-life [13]: 6.08 h

Compound: COc1cccc(OC)c1C[S+]([O-])c1ncccc1C(=O)Nc1ccncc1 (stereo not given)
- half-life [5]: 39.6 min
- half-life [7]: 38.5 h
- IC50 [6]: > 100 µM
- inhibition in vivo at 100 mg/kg [2]: 60.7%
- IC50 [8]: 26 µM
- inhibition in vivo at 10 mg/kg [14]: 12.7%

Compound: O=C(Nc1cnccn1)c1cccnc1[S+]([O-])C(c1ccccc1)c1ccccc1 (stereo not given)
- inhibition [1]: inactive

Compound: COc1ccc(C[S+]([O-])c2ncccc2C(=O)Nc2ccncc2)c(OC)c1 (stereo not given)
- half-life [5]: < 1.2 min
- half-life [7]: 0.84 h
- IC50 [6]: > 100 µM
- IC50 [8]: 0.59 µM
- half-life [11]: 2310 min
- half-life [13]: > 100 h
- ED50 [9]: 4.2 mg/kg

Compound: O=C(Nc1ccc2ncccc2c1)c1cccnc1[S+]([O-])C(c1ccccc1)c1ccccc1 (stereo not given)
- inhibition in vivo at 100 mg/kg [2]: 21.7%
- inhibition [3]: 61.8%

Compound: O=C(Nc1cccnc1)c1cccnc1[S+]([O-])C(c1ccccc1)c1ccccc1 (stereo not given)
- inhibition [16]: inactive
- inhibition [3]: 43.7%

Compound: O=C(Nc1ccccn1)c1cccnc1[S+]([O-])C(c1ccccc1)c1ccccc1 (stereo not given)
- Inhibition [10]: 8%

Compound: Cc1cc(C)c2ccc(NC(=O)c3cccnc3[S+]([O-])C(c3ccccc3)c3ccccc3)nc2n1 (stereo not given)
- inhibition [16]: inactive
- inhibition [3]: 68.6%

Compound: Nc1ccc(NC(=O)c2cccnc2[S+]([O-])C(c2ccccc2)c2ccccc2)cc1 (stereo not given)
- inhibition [3]: 57.4%
